UBC13 polyUb = human UBC13 polyubiquitination inhibition | P61088 | AID 485273 | 330,000 compounds, 0.47% hits | UBC13 polyubiquitin chain formation, TR-FRET | inhibition, % at 20 µM; in the data active = inhibition above about 45%, passing the limit was not always enough
Fh CTSL1 inh = blocks F. hepatica cathepsin L1 in PFM18AAP counter-screen; inhibition, % at 5.96 µM; recombinant F. hepatica cathepsin L1, Z-Leu-Arg-MCA fluorescence; 300,000 compounds, 0.49% hits;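 active = inhibition above the mean of all tested compounds plus 3 SD, set per screening campaign, cut at about 17% in these data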;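 also: 0% = plate median of test compound wells and 100% = 1 µM Z-Phe-Ala-diazomethylketone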
PP1 inh = counter-screen for PP5 inhibitors: inhibitors of human PP1-alpha. AID 2235. inhibition, % at 6.7 µM. purified PP1alpha, OMFP fluorescence. 320,000 compounds, 0.9% hits;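 active = inhibition above the mean inhibition of all tested compounds plus 3 SD, computed separately for each screening campaign, cut at about 15% in these data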
PREPL inhibitor = human PREPL enzyme inhibition; recombinant PREPL, fluorescence polarization activity-based probe; inhibition, % at 5.96 µM; 320,000 compounds, 0.68% hits; AID 2751; in the data active = inhibition above about 43%;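 also: 0% = enzyme with DMSO and 100% = wells lacking enzyme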
Target sequence (Q4J6C6 whole entry, looked up): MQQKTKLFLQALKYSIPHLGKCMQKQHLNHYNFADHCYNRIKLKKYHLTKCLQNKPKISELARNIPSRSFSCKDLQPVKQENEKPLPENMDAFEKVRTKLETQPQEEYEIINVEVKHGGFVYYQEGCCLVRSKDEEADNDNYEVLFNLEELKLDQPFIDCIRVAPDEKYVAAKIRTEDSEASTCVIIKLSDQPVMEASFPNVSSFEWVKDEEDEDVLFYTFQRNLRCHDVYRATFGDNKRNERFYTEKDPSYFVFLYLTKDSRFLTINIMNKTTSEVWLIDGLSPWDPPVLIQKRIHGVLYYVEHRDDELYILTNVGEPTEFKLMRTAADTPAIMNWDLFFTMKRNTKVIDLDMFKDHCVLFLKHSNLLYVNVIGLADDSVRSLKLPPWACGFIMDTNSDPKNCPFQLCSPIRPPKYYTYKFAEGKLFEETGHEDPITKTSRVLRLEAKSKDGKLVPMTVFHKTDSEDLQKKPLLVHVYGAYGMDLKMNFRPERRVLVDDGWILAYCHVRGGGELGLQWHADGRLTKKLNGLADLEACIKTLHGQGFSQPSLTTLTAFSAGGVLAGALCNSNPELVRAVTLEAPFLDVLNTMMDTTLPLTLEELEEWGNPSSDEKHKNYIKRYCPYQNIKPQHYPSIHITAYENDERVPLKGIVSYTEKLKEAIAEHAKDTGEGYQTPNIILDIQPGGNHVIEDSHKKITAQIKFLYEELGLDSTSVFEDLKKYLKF
PP5 inh = blocks human protein phosphatase 5 activity; P53041; purified PP5c, OMFP substrate fluorescence; inhibition, % at 6.7 µM; 320,000 compounds, 0.18% hits; AID 1987;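 active = inhibition above the campaign's mean inhibition across all tested compounds plus 3 SD, cut at about 9.5% in these data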;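 also: 0% = DMSO only and 100% = 100 µM cantharidin control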
UCH37 DUB inh = inhibitors of human deubiquitinating enzyme UCH37. Q9Y5K5. purified proteasome/UCH37, Ub-AMC cleavage fluorescence. inhibition, % (concentration not given with the values). 330,000 compounds, 0.33% hits. AID 588478;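 active = mean inhibition over replicate wells above about 20%, limit read from the data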;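 also: 0% = compound-free wells with enzyme and 100% = wells lacking proteasome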
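Material: Human UCH37 enzyme supplied as purified proteasome complex | Schedule: 30 min compound-proteasome preincubation then 25 min substrate reaction, room temperature | Detection: AMC fluorescence from Ub-AMC cleavage, excitation 355 nm, emission 460 nm | Benchmarks: Wells without proteasome as full block, compound-free enzyme plus substrate as uninhibited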
* hit, by the source's call; ? = inconclusive; · = not tested or not shown. The list is not random: actives were taken first. Their share in the collection is about 2.3%.

SMILES | UBC13 polyUb | Fh CTSL1 inh | PP1 inh | PREPL inhibitor | PP5 inh | UCH37 DUB inh
Cc1ccc(S(=O)(=O)/N=C2\C=C(Nc3cccc(C(=O)O)c3)C(=O)c3ccccc32)cc1 | -185 | 63* | 6 | 32 | 9 | ·
O=C1Nc2ccccc2C12OCC1(CO2)COC2(OC1)C(=O)Nc1ccccc12 (stereo not given) | 8 | 28* | -2 | 12 | 1 | 0
CCCCCCCCO | 6 | · | 2 | 8 | 1 | 3
CCCCNC(=O)c1cn(CC)c2ccc(S(=O)(=O)N3CCCC3)cc2c1=O | -4 | 1 | -5 | -6 | 0 | 5
COc1cc(C=NNC(=O)CNC(=O)c2ccncc2)ccc1O | · | · | · | · | · | 1
C[C@H](CCC(=O)O)[C@H]1CC[C@H]2[C@@H]3[C@H](O)C[C@@H]4C[C@H](O)CC[C@]4(C)[C@H]3CC[C@]12C | -20 | 1 | 2 | 9 | 2 | 0
COc1ccccc1N(CC(=O)NN=C(C)c1cccc(Br)c1)S(C)(=O)=O | · | · | · | · | · | -2
CN(C)C1=C(Cl)C(=O)N(c2ccc(Cl)c(Cl)c2)C1=O | -13 | 38* | -3 | 11 | -1 | 1
CCOC(=O)N1CCN(S(=O)(=O)c2ccc(C(=O)NNc3nc4ccc(Cl)cc4s3)cc2)CC1 | -50 | 0 | 16* | 3 | 0 | 3
CC(C)(C)c1[nH]nc2c1C(c1cccnc1)C(C#N)=C(N)O2 (stereo not given) | 3 | -3 | -1 | -1 | 3 | 3
Clc1cc(Br)ccc1OCCOCCN1CCOCC1 | 8 | -4 | -3 | 15 | 3 | 29*
CCOC(=O)/C(C=Nc1cc(C)nn1-c1ccccc1)=C(\C)O | · | · | · | · | · | 8
Cc1ccc2[nH]c3c(N4CCc5ccccc5C4)ncnc3c2c1 | 5 | 4 | 5 | 46* | 1 | ·
COc1cc(C=NNC(=O)c2ccc(Cl)cc2)ccc1Oc1ccc([N+](=O)[O-])cn1 | · | · | · | · | · | 4
O=C(NN=Cc1sc(=O)[nH]c1-[n+]1ccccc1)c1ccccc1[O-] | · | · | · | · | · | 20*
CCOc1c(Br)cc(C=NNC(=O)c2ccccc2)cc1OC | · | · | · | · | · | 5
COc1ccc2nc(C)cc(NN=Cc3cccc(OC)c3O)c2c1 | · | · | · | · | · | 6
Cc1ccc(S(=O)(=O)NN=Cc2cccc3c2OCCO3)cc1 | · | · | · | · | · | 0
O=C(COc1ccc(Cl)cc1)NCCCNC(=O)c1cccnc1 | 4 | 17* | 1 | 17 | -1 | -1
CC(=O)N1CCc2[nH]c3ccc(C)cc3c2C1 | -5 | 51* | 0 | 6 | 6 | ·
Cc1ccc(S(=O)(=O)c2nc(C)oc2NCc2ccccc2)cc1 | 1 | 35* | -2 | -9 | 3 | ·
COc1ccc(COC(=O)NNC(=O)c2ccccc2Cl)cc1 | 1 | 52* | 0 | -4 | -2 | 1
O=C1C(Nc2ccccc2)=C/C(=N/S(=O)(=O)c2cccs2)c2ccccc21 | · | 82* | 2 | 30 | 7 | ·
CC(=C/c1ccccc1)/C=N/NC(=O)c1nnn(-c2nonc2N)c1CN1CCC(C)CC1 | -5 | 3 | 9 | 8 | 5 | ·
O=C(NCCNC(=O)c1ccccc1)c1ccccc1 | -6 | -3 | -2 | -10 | 1 | -1
SMILES | UBC13 polyUb | Fh CTSL1 inh | PP1 inh | PREPL inhibitor | PP5 inh | UCH37 DUB inh
O=C(CCl)Nc1cccc(-c2cnc3ccccc3n2)c1 | -13 | 74* | -2 | -21 | 0 | 7
Cc1ccc(C(C(=O)NC2CCCC2)N(Cc2cccnc2)C(=O)c2snc(C(N)=O)c2N)o1 (stereo not given) | 42 | 0 | 0 | 2 | 0 | -52
CCOc1ccccc1CNC(=O)Cn1c(=O)oc2ccccc21 | -1 | 20* | -2 | -2 | -1 | 2
COCCN1C(=O)N[C@@H](c2ccccc2)[C@@H](C(=O)OC)[C@H]1C | -1 | -2 | 1 | 4 | 1 | 22*
O=C(Nc1ccc2nc(-c3ccco3)c(-c3ccco3)nc2c1)N1CCCCCC1 | 27 | 6 | 37* | 75* | 4 | -152
O=c1ccc(-c2ccc(S(=O)(=O)Nc3cccc([N+](=O)[O-])c3)s2)n[nH]1 | -10 | 21* | 3 | 4 | 3 | 9
CCn1c(SCC(=O)NCc2ccco2)nc2ccccc2c1=O | 8 | 4 | -2 | 18 | 0 | 2
O=C1N/C(=C\c2ccc(O)cc2)C(=O)c2ccccc21 | -48 | 108* | 0 | 11 | 2 | 87*
O=S(=O)(c1ccc(F)cc1)N1CCN(c2nc(-c3cccnc3)nc3ccccc23)CC1 | 3 | · | 17* | -37 | 2 | 5
Cc1ccc(-c2cc(C(=O)NN=C/C=C/c3ccccc3)n[nH]2)s1 | · | · | · | · | · | 3
CCCCN(C)CCNC(=O)C(NC(=O)C1CCC(C)CC1)C(C)C (stereo not given) | 24 | 56* | 1 | 5 | -2 | 5
CC1=C(C#N)C(=O)NC(=O)/C1=C\c1ccc(-c2cc(C)c(C)cc2[N+](=O)[O-])o1 | · | · | · | · | · | 20*
COCCNC(=O)c1onc(CSc2cc(C)cc(C)c2)c1C(=O)O | -3 | -2 | -4 | -2 | 2 | 34*
COc1ccc(C(=O)N/C(=C\c2ccc(Cl)cc2)C(=O)NCC2CCCO2)cc1 (stereo not given) | -6 | 17* | -4 | 4 | 1 | 3
COCCCNC(=O)c1ccc2c3c(onc13)-c1ccccc1C2=O | -300 | 22* | 3 | 1 | 3 | 24*
Cc1oc(C=NNC(=O)CN(c2ccccc2Cl)S(C)(=O)=O)cc1Br | · | · | · | · | · | 5
O=C(CCCn1c(SCC(=O)NCC2CCCO2)nc2ccccc2c1=O)NCC1CCCO1 (stereo not given) | -1 | 2 | 0 | 3 | -3 | 4
O=C(O)c1cc(O)c2c(c1)[C@@H]([C@H]1c3cc(C(=O)O)cc(O)c3C(=O)c3c(O[C@@H]4O[C@H](CO)[C@@H](O)[C@H](O)[C@H]4O)cccc31)c1cccc(OC3O[C@H](CO)[C@@H](O)[C@H](O)[C@H]3O)c1C2=O (stereo not given in full) | ? | 12 | 87* | 106* | 9.8* | 31*
Oc1cccc(C=NN=Cc2cccc(O)c2O)c1O | · | · | · | · | · | 4
O=C(CC1S/C(=N/N=C/C=C/c2ccccc2)NC1=O)Nc1ccc(C(=O)O)cc1 (stereo not given) | -15 | 0 | -2 | 11 | 1 | 20*
Cc1ccc(-c2cc(C(=O)NCc3ccc4c(c3)OCO4)[nH]n2)c(O)c1C | -3 | 2 | 4 | -2 | 3 | 4
O=C1OC[C@H]2CCCN2C(=O)[C@@H](CC(=O)N(CCO)Cc2ccccc2)C/C=C\CC[C@@H]1Cc1ccc(F)cc1 | 11 | · | · | 27 | · | 1
Cc1[nH]n(-c2ccccc2)c(=O)c1C=NNC(=O)COc1ccccc1[N+](=O)[O-] | · | · | · | · | · | 8
CCC(C)[C@H](NC(=O)N1CC(=O)Nc2ccccc21)C(=O)N[C@@H](Cc1c[nH]c2ccccc12)C(=O)O (stereo not given in full) | 2 | 5 | -4 | 2 | 1 | 5
O=C(C[C@@H]1C/C=C\CC[C@@H](Cc2ccc(F)cc2)C(=O)OC[C@@H]2CCCN2C1=O)N[C@H](CO)Cc1ccccc1 | 1 | · | · | 35 | · | ·
CCn1c2ccccc2c2cc(C=NNC(=O)c3ccccc3C)ccc21 | · | · | · | · | · | -34
CC1(C(=O)NN=Cc2ccccc2)CC1(Cl)Cl (stereo not given) | · | · | · | · | · | 3

From PubChem BioAssay
